Assay results gathered from unrelated publications.
Each line is one published result; the experiments were not run side by side.
Target: 3-phosphoinositide-dependent protein kinase 1 (PDPK1, Homo sapiens, UniProt O15530)
Sequence (O15530 1-556, as in one of the studies): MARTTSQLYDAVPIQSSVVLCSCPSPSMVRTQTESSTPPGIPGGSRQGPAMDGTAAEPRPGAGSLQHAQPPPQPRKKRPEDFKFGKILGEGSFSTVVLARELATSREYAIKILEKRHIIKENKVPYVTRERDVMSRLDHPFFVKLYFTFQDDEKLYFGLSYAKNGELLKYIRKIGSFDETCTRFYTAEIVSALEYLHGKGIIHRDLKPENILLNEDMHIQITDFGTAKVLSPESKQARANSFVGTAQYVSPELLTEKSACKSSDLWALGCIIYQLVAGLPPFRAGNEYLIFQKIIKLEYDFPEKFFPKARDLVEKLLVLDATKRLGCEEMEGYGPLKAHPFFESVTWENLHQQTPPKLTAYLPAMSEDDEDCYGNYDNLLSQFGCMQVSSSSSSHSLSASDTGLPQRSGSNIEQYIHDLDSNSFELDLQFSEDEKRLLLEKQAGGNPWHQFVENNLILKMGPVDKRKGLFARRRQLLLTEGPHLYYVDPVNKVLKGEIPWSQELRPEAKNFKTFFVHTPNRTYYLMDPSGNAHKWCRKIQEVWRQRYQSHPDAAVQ

| Structure (SMILES) | assay | setting | remaining binding |
| --- | --- | --- | --- |
| O=C(NCC1CCOCC1)c1n[nH]cc1NC(=O)c1c(F)cccc1F | binding, competition with immobilised ligand | 1 µM | 100% |
| COc1cc2ncnc(Nc3ccc(F)c(Cl)c3)c2cc1OCCCN1CCOCC1 | cell-free assay, competition with immobilised ligand | 0.1 µM | 100% |
| O=C(NCCCN1CCOCC1)c1ccc(Nc2ncc(Cl)c(-c3ccc(Cl)s3)n2)cc1 | binding, competition with immobilised ligand | 1 µM | 100% |
| c1cnn2ncc(-c3ccnc(N4CCC45COC5)n3)c2c1 | binding | 1 µM | 98% |
| Cc1c(C(=O)O)cc(-c2ccc(C3CCNCC3)cc2)c2ccc(-c3ccc(C(F)(F)F)cc3)cc12 | binding, competition with immobilised ligand | 1 µM | 100% |
| C[C@@H](c1ccc(-n2cnc3c(N)ncnc32)cc1)N1CCc2nn(C)c(Cc3ccccc3)c2C1=O | binding, competition with immobilised ligand | 0.1 µM | 100% |
| Cc1ccc(NC(=O)c2ccc(CN3CCN(C)CC3)cc2)cc1Nc1nccc(-c2cccnc2)n1 | cell-free assay, competition with immobilised ligand | 10 µM | 100% |
| FC(F)(F)Oc1cccc(-c2cnc3ccc(-c4ccncc4)nn23)c1 | cell-free assay, competition with immobilised ligand | 5 µM | 90% |
| COc1ccc2c(c1)O[C@@H](c1ccc(OC)c(OC)c1)C[C@H]2NC(=O)C1(c2ccc3c(c2)OC(F)(F)O3)CC1 | cell-free assay, competition with immobilised ligand | 1 µM | 100% |
| COc1ncc2cc3ccccc3nc2c1C#N | cell-free assay, competition with immobilised ligand | 5 µM | 88% |
| C[C@@]1(Cc2ccc(C#N)cc2)C(=O)N(c2cc(Cl)cc(Cl)c2)c2ncc(C(=O)NC3(c4nc(C5CCC5)no4)CC3)n21 | cell-free assay, competition with immobilised ligand | 1 µM | 100% |
| CN1CC[C@H](c2c(O)cc(O)c3c(=O)cc(-c4ccccc4Cl)oc23)[C@H](O)C1 | cell-free assay, competition with immobilised ligand | 10 µM | 100% |
| Cc1cnc(Nc2ccc(C(=O)N3CCC(N4CCCC4)CC3)cc2)nc1-c1cc2ccccc2s1 | binding, competition with immobilised ligand | 1 µM | 72% |
| CCN(CC)CCNC(=O)c1c(C)[nH]c(/C=C2\C(=O)Nc3ccc(F)cc32)c1C | cell-free assay, competition with immobilised ligand | 10 µM | 39% |
| CN(C)c1nccc(-c2cnn3ncccc23)n1 | binding | 1 µM | 100% |
| N#Cc1ccccc1CSc1nnc2c(n1)[nH]c1ccccc12 | binding, competition with immobilised ligand | 10 µM | 91% |
| N[C@@H]1CCN(c2nccc(-c3cnn4ncccc34)n2)C1 | binding | 1 µM | 96% |

| Structure (SMILES) | assay | setting | remaining binding |
| --- | --- | --- | --- |
| Cc1c(-c2ccccc2)oc2c(C(=O)OCCN3CCCCC3)cccc2c1=O | cell-free assay, competition with immobilised ligand | 10 µM | 100% |
| NS(=O)(=O)c1cc(NC(=O)C2(c3ccccc3Cl)CC2)ccc1Oc1cccc(Cl)c1 | cell-free assay, competition with immobilised ligand | 1 µM | 85% |
| Cc1nc(Nc2ncc(C(=O)Nc3c(C)cccc3Cl)s2)cc(N2CCN(CCO)CC2)n1 | cell-free assay, competition with immobilised ligand | 0.1 µM | 100% |
| CN(CCCC(F)(F)F)c1nccc(-c2cnn3ncccc23)n1 | binding | 1 µM | 100% |
| Nc1ncc2c(n1)-c1c([nH]c3ccc(C#CC4CC4)cc13)CCCC2 | binding, competition with immobilised ligand | 1 µM | 91% |
| COc1ccnn2ncc(-c3ccnc(N(C)C)n3)c12 | binding | 1 µM | 100% |
| CN(C)C(=O)Cn1cc(-c2nc([C@@](C)(c3ccc(-c4cnc(N)nc4)cc3)C3CC3)no2)cn1 | cell-free assay, competition with immobilised ligand | 1 µM | 99% |
| CS(=O)(=O)CCNCc1ccc(-c2ccc3ncnc(Nc4ccc(OCc5cccc(F)c5)c(Cl)c4)c3c2)o1 | cell-free assay, competition with immobilised ligand | 0.1 µM | 100% |
| O=C(Nc1cccnn1)N1CCC(=Cc2cccc(Oc3ccc(C(F)(F)F)cn3)c2)CC1 | cell-free assay, competition with immobilised ligand | 1 µM | 85% |
| C[C@@H]1CCN(c2nccc(-c3cnn4ncccc34)n2)C1 | binding | 1 µM | 89% |
| C[C@H](c1ccc(F)cc1)N(Cc1cccc(C(=O)O)c1)C(=O)c1cnc2ccccc2c1 | cell-free assay, competition with immobilised ligand | 1 µM | 100% |
| O=C(c1ccc(Nc2ncc(Cl)c(-c3cc4ccccc4s3)n2)cc1)N1CCC(N2CCCC2)CC1 | binding, competition with immobilised ligand | 1 µM | 78% |
| CCN(CC)Cc1cc(Nc2ccnc3cc(Cl)ccc23)ccc1O | cell-free assay, competition with immobilised ligand | 0.1 µM | 100% |
| COc1cnc(Nc2cccc(S(N)(=O)=O)c2)nc1N1CCN(c2ccccc2)CC1 | binding, competition with immobilised ligand | 1 µM | 100% |
| O=C(NC[C@@H]1[C@H]2CN(C(=O)OCc3cc(C(F)(F)F)cc(C(F)(F)F)c3)C[C@@H]12)c1ccc2[nH]nnc2c1 | cell-free assay, competition with immobilised ligand | 1 µM | 96% |
| C[C@@H]1CN(c2ccc3ncc(-c4ccc5[nH]nc(C6CC6)c5c4)n3n2)C[C@H](C)O1 | binding, competition with immobilised ligand | 0.5 µM | 100% |
